Values joined by “and” are separate entries in the source; they are usually repeats but may differ in a detail not shown here. Equal values may be shown once. Read-outs that look alike come from different tables or passages of the source.
Assays:
Assay type in all cases: binding, E. coli
OmpG = OmpG (Escherichia coli, UniProt P76045, D245C); experiment: biochemical; details: for q (slope factor or transition steepness): calculated at the midpoint of the dissociation phase; for ΔRh: decrease in hydrodynamic radius as a result of detergent desolvation; for p (Hill coefficient): four-parameter Hill fit; for rmax: maximum anisotropy at detergent concentrations above the CMC; for rmax / rmin: pH 7.4; for Rh max: maximum hydrodynamic radius of the proteomicelle; for rmin: minimum anisotropy, extrapolated for the lowest detergent concentration; for Dr fast: rotational diffusion coefficient under desolvation conditions; for Dr slow: rotational diffusion coefficient under solvation conditions; for ΔG: ΔG = RT ln Kd
FhuA ΔC/Δ5L = FhuA ΔC/Δ5L (Escherichia coli, UniProt P06971, DEL561-566/INS560[…], form not given); details: for q (slope factor or transition steepness): calculated at the midpoint of the dissociation phase; for ΔRh: decrease in hydrodynamic radius as a result of detergent desolvation; for p (Hill coefficient): four-parameter Hill fit; for p (Hill coefficient) / Kd: pH 7.4, 24°C; for Kd: read-out: Kd (apparent dissociation constant), midpoint of dose-dependent dissociation phase; for ΔG: ΔG = RT ln Kd
FhuA ΔC/Δ5L_25N = FhuA ΔC/Δ5L_25N (Escherichia coli, UniProt P06971); details: for rmax: maximum anisotropy at detergent concentrations above the CMC; for rmax / rmin: pH 7.4; for rmin: minimum anisotropy, extrapolated for the lowest detergent concentration; for Dr fast: rotational diffusion coefficient under desolvation conditions; for Dr slow: rotational diffusion coefficient under solvation conditions
FhuA ΔC/Δ7L_30N = FhuA ΔC/Δ7L_30N (Escherichia coli, UniProt P06971); details: for rmax: maximum anisotropy at detergent concentrations above the CMC; for rmax / rmin: pH 7.4; for rmin: minimum anisotropy, extrapolated for the lowest detergent concentration; for Dr fast: rotational diffusion coefficient under desolvation conditions; for Dr slow: rotational diffusion coefficient under solvation conditions
acidic β-barrel proteins = experiment: steady-state FP anisotropy, detergent desolvation, acidic β barrels; details: physiological pH
Method in brief: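 Acidic β-barrels: FhuA ΔC/Δ5L, with a GS-rich single-Cys loop replacing turn T7, labeled with Texas Red C2 maleimide in 6 M Gdm-HCl. OmpG D224C labeled in 8 M urea at 1:20 protein:dye. Detergent-refolded protein diluted into wells of varying detergent spanning the CMC, 28 nM final protein. 15 min equilibration, kinetic steady-state anisotropy read, 24 h endpoints covered at 4°C.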

basic β-barrel proteins = experiment: steady-state FP anisotropy, detergent desolvation, basic β barrels
Method in brief: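 Basic FhuA variants, C-terminal His6, labeled with 200 μM Texas Red C2 maleimide overnight at room temperature in 6 M Gdm-HCl. Denatured protein refolded by 50-fold dilution into 200 mM NaCl, 50 mM HEPES, pH 7.4, 4°C, detergent above CMC. Then diluted into wells of varying detergent, 28 nM final protein. 15 min equilibration, kinetic anisotropy read, 24 h endpoints at 4°C.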

[1] = 200 mM NaCl, 50 mM HEPES, pH 7.4, 24°C
[2] = maximum anisotropy at detergent concentrations above the CMC, 200 mM NaCl, 50 mM HEPES, pH 7.4
[3] = maximum hydrodynamic radius of the proteomicelle
[4] = minimum anisotropy, extrapolated for the lowest detergent concentration, 200 mM NaCl, 50 mM HEPES, pH 7.4
[5] = rotational diffusion coefficient under desolvation conditions
[6] = rotational diffusion coefficient under solvation conditions
[7] = calculated at the midpoint of the dissociation phase
[8] = decrease in hydrodynamic radius as a result of detergent desolvation
[9] = four-parameter Hill fit, 200 mM NaCl, 50 mM HEPES, pH 7.4, 24°C
[10] = read-out: Kd (apparent dissociation constant), midpoint of dose-dependent dissociation phase, 200 mM NaCl, 50 mM HEPES, pH 7.4, 24°C
[11] = anisotropy determined in 6 M Gdm-HCl

Sequence of OmpG (P76045 22-301 D245C): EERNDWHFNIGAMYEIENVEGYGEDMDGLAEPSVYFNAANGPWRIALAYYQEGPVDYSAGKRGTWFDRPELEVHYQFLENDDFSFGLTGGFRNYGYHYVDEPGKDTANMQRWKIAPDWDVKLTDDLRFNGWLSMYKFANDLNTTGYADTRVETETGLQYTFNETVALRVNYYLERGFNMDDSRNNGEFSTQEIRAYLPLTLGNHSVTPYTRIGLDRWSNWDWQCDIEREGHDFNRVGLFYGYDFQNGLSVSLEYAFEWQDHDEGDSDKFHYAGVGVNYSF
Sequence of FhuA ΔC/Δ5L (P06971 194-747, stated change not applied): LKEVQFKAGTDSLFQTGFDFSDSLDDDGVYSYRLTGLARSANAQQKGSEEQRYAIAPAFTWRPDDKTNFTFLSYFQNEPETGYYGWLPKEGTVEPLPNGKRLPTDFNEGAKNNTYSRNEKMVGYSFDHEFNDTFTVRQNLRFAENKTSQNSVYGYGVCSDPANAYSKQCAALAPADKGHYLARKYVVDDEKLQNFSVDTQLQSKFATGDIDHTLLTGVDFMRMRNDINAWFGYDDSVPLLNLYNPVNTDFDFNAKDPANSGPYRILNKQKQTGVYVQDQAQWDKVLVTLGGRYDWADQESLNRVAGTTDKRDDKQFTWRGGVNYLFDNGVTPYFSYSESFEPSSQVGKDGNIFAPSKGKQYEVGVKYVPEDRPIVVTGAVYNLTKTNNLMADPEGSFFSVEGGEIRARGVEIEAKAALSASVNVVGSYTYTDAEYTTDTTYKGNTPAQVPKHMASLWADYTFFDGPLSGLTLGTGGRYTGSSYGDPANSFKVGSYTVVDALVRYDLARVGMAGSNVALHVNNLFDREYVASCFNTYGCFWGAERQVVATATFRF
Sequence of FhuA ΔC/Δ7L_30N (P06971 194-747, stated change not applied): as above
Sequence of FhuA ΔC/Δ5L_25N (P06971 194-747, stated change not applied): as above

CCCCCCCCCCO[C@@H]1O[C@H](CO)[C@@H](O[C@H]2O[C@H](CO)[C@@H](O)[C@H](O)[C@H]2O)[C@H](O)[C@H]1O [DM, n-decyl-β-D-maltoside]
Kd (OmpG): 1800 ± 400 µM
q (slope factor or transition steepness) (OmpG): 0.064 mM⁻¹
ΔRh (OmpG): 0.95 ± 0.04 nm
p (Hill coefficient) (OmpG; [1]): 4.1 ± 1.2
rmax (OmpG; 200 mM NaCl, 50 mM HEPES): 0.327 ± 0.001
Rh max (OmpG): 2.6 nm
rmin (OmpG; 200 mM NaCl, 50 mM HEPES): 0.214 ± 0.005
Dr fast (OmpG): 3.5 ± 0.2 10^7 s^−1
Dr slow (OmpG): 0.89 ± 0.02 10^7 s^−1
ΔG (OmpG): -3.7 ± 0.1 kcal/mol
q (slope factor or transition steepness) (FhuA ΔC/Δ5L): 0.072 mM⁻¹
ΔRh (FhuA ΔC/Δ5L): 1.6 ± 0.1 nm
p (Hill coefficient) (FhuA ΔC/Δ5L; 200 mM NaCl, 50 mM HEPES): 3.5 ± 0.5
rmax (FhuA ΔC/Δ5L; [2]): 0.360 ± 0.001
Rh max (FhuA ΔC/Δ5L; [3]): 3.3 nm
rmin (FhuA ΔC/Δ5L; [4]): 0.219 ± 0.005
Kd (FhuA ΔC/Δ5L; 200 mM NaCl, 50 mM HEPES): 1700 ± 100 µM
Dr fast (FhuA ΔC/Δ5L; [5]): 3.3 ± 0.2 10^7 s^−1
Dr slow (FhuA ΔC/Δ5L; [6]): 0.44 ± 0.01 10^7 s^−1
ΔG (FhuA ΔC/Δ5L): -3.8 ± 0.1 kcal/mol
q (slope factor or transition steepness) (FhuA ΔC/Δ5L_25N; [7]): 1.30 mM⁻¹
ΔRh (FhuA ΔC/Δ5L_25N; [8]): 1.5 ± 0.1 nm
p (Hill coefficient) (FhuA ΔC/Δ5L_25N; [9]): 27 ± 3
rmax (FhuA ΔC/Δ5L_25N; 200 mM NaCl, 50 mM HEPES): 0.343 ± 0.002
Rh max (FhuA ΔC/Δ5L_25N; [3]): 3.0 nm
rmin (FhuA ΔC/Δ5L_25N; 200 mM NaCl, 50 mM HEPES): 0.166 ± 0.003
Kd (FhuA ΔC/Δ5L_25N; [10]): 900 ± 100 µM
Dr fast (FhuA ΔC/Δ5L_25N): 5.6 ± 0.2 10^7 s^−1
Dr slow (FhuA ΔC/Δ5L_25N): 0.66 ± 0.03 10^7 s^−1
ΔG (FhuA ΔC/Δ5L_25N; ΔG = RT ln Kd): -4.1 ± 0.1 kcal/mol
q (slope factor or transition steepness) (FhuA ΔC/Δ7L_30N; [7]): 1.07 mM⁻¹
ΔRh (FhuA ΔC/Δ7L_30N; [8]): 1.0 ± 0.1 nm
p (Hill coefficient) (FhuA ΔC/Δ7L_30N; [9]): 27 ± 6
rmax (FhuA ΔC/Δ7L_30N; 200 mM NaCl, 50 mM HEPES): 0.312 ± 0.001
Rh max (FhuA ΔC/Δ7L_30N; [3]): 2.4 nm
rmin (FhuA ΔC/Δ7L_30N; 200 mM NaCl, 50 mM HEPES): 0.168 ± 0.007
Kd (FhuA ΔC/Δ7L_30N; [10]): 900 ± 100 µM
Dr fast (FhuA ΔC/Δ7L_30N): 1.0 ± 0.1 10^7 s^−1
Dr slow (FhuA ΔC/Δ7L_30N): 5.5 ± 0.4 10^7 s^−1
ΔG (FhuA ΔC/Δ7L_30N; ΔG = RT ln Kd): -4.1 ± 0.1 kcal/mol
Kd (acidic β-barrel proteins): ~1800 µM
Hill cooperativity p (basic β-barrel proteins; basic FhuA proteins, pH 7.4): ~ 27
Kd (basic β-barrel proteins; physiological pH): ~900 µM

Cl.N=C(N)N [Gdm-HCl, guanidinium hydrochloride]
rmax (FhuA ΔC/Δ5L; [11]): ~0.16
rmin (FhuA ΔC/Δ5L; [11]): ~0.16
basal (minimum) anisotropy readout, r1 (FhuA ΔC/Δ5L; fully unfolded, most rotationally diffusive protein in 6 M Gdm-HCl): 0.16 and ~ 0.16
Dr fast (FhuA ΔC/Δ5L; in 6 M Gdm-HCl): ~6.0 10^7 s^−1
Dr slow (FhuA ΔC/Δ5L; in 6 M Gdm-HCl): ~6.0 10^7 s^−1
Rh max (FhuA ΔC/Δ5L; in 6 M Gdm-HCl): 1.4 nm

CCCCCCCCO[C@@H]1O[C@H](CO)[C@@H](O)[C@H](O)[C@H]1O [OG, n-octyl-β-D-glucoside]
q (slope factor or transition steepness) (OmpG): 0.017 mM⁻¹
ΔRh (OmpG): 1.0 ± 0.1 nm
p (Hill coefficient) (OmpG; [1]): 4.9 ± 0.5
rmax (OmpG; 200 mM NaCl, 50 mM HEPES): 0.306 ± 0.001
Rh max (OmpG): 2.4 nm
rmin (OmpG; 200 mM NaCl, 50 mM HEPES): 0.153 ± 0.002
Kd (OmpG; [10]): 11000 ± 1000 µM
Dr fast (OmpG): 6.4 ± 0.1 10^7 s^−1
Dr slow (OmpG): 1.2 ± 0.1 10^7 s^−1
ΔG (OmpG): -2.7 ± 0.1 kcal/mol
anisotropy signal (FhuA ΔC/Δ5L; acidic FhuA proteins refolded in detergent): ~ 0.3
q (slope factor or transition steepness) (FhuA ΔC/Δ5L): 0.013 mM⁻¹
ΔRh (FhuA ΔC/Δ5L): 0.80 ± 0.02 nm
p (Hill coefficient) (FhuA ΔC/Δ5L; 200 mM NaCl, 50 mM HEPES): 5.3 ± 0.9
rmax (FhuA ΔC/Δ5L; [2]): 0.291 ± 0.002
Rh max (FhuA ΔC/Δ5L; [3]): 2.2 nm
rmin (FhuA ΔC/Δ5L; [4]): 0.162 ± 0.002
Kd (FhuA ΔC/Δ5L; 200 mM NaCl, 50 mM HEPES): 13000 ± 1000 µM
Dr fast (FhuA ΔC/Δ5L; [5]): 5.8 ± 0.1 10^7 s^−1
Dr slow (FhuA ΔC/Δ5L; [6]): 1.5 ± 0.1 10^7 s^−1
ΔG (FhuA ΔC/Δ5L): -2.5 ± 0.1 kcal/mol
rmax (FhuA ΔC/Δ5L_25N; 200 mM NaCl, 50 mM HEPES): ~0.17
rmin (FhuA ΔC/Δ5L_25N; 200 mM NaCl, 50 mM HEPES): ~0.15
Dr fast (FhuA ΔC/Δ5L_25N): ~6.6 10^7 s^−1
Dr slow (FhuA ΔC/Δ5L_25N): ~5.2 10^7 s^−1
rmax (FhuA ΔC/Δ7L_30N; 200 mM NaCl, 50 mM HEPES): ~0.17
rmin (FhuA ΔC/Δ7L_30N; 200 mM NaCl, 50 mM HEPES): ~0.15
Dr fast (FhuA ΔC/Δ7L_30N): ~6.6 10^7 s^−1
Dr slow (FhuA ΔC/Δ7L_30N): ~5.2 10^7 s^−1

CCCCCCCCCCCCOS(=O)(=O)[O-].[Na+] [SDS]
minimum anisotropy value, r0 (FhuA ΔC/Δ5L; in 40 mM SDS): ~ 0.16
